Measured values: ChEMBL document CHEMBL1671618, “Functional cloning and characterization of the multidrug efflux pumps NorM from Neisseria gonorrhoeae and YdhE from Escherichia coli” (Antimicrob Agents Chemother, 2008)
Values after ≈ are worked out from the molar mass of the structure shown. Active and inactive are the calls of the source. The rule behind the calls is not given here.

What was measured:
Escherichia coli [1] = experiment: Antimicrobial activity against AcrAB-deficient Escherichia coli AG100AX harboring pBADomeganorM plasmid containing Neisseria gonorrhoeae multidrug efflux pump NorM after 18 to 24 hrs by two fold dilution method; type: functional
Escherichia coli [2] = experiment: Antimicrobial activity against AcrAB-deficient Escherichia coli AG100AX harboring pBADomegaydhE plasmid containing Escherichia coli multidrug efflux pump YdhE after 18 to 24 hrs by two fold dilution method; type: functional
Escherichia coli [3] = experiment: Antimicrobial activity against AcrAB-deficient Escherichia coli AG100AX harboring pBAD plasmid after 18 to 24 hrs by two fold dilution method; type: functional
Procedure, shortened: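 Twofold agar dilution on LB agar containing the antimicrobial, inoculum 10⁴ CFU/spot. Growth was scored after 18–24 h at 37°C, and each MIC determination was repeated at least four times.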

Neisseria gonorrhoeae [4] = experiment: Inhibition of Neisseria gonorrhoeae FA19 multidrug efflux protein NorM expressed in Escherichia coli AG100AX assessed as increase in ethidium bromide accumulation at 100 uM after 15 mins by fluorimetric assay
Procedure, shortened: (§1)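 AG100AX cells carrying the pBAD-based plasmid were grown in LB with 0.01% L-arabinose at 37°C to OD600 1.0, washed, and resuspended to OD600 1.0 in 0.1 M Tris-HCl pH 7.0. Norfloxacin (100 μM final) or ethidium bromide (20 μg/ml final) was added and samples taken over time. CCCP (100 μM final) was added at 15 min. After a further 15 min, CCCP was removed and cells re-energized with 0.4% glucose. Maximum fluorescence was normalized to 100%.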

[5] = target: T1, Multidrug resistance protein MdtK (Escherichia coli (strain K12)) (UniProt P37340); experiment: Inhibition of Escherichia coli K-12 multidrug efflux protein YdhE expressed in Escherichia coli AG100AX assessed as assessed as increase in Norfloxacin accumulation at 100 uM after 15 mins by fluorimetric assay; procedure, shortened: as §1
T1 sequence (whole entry): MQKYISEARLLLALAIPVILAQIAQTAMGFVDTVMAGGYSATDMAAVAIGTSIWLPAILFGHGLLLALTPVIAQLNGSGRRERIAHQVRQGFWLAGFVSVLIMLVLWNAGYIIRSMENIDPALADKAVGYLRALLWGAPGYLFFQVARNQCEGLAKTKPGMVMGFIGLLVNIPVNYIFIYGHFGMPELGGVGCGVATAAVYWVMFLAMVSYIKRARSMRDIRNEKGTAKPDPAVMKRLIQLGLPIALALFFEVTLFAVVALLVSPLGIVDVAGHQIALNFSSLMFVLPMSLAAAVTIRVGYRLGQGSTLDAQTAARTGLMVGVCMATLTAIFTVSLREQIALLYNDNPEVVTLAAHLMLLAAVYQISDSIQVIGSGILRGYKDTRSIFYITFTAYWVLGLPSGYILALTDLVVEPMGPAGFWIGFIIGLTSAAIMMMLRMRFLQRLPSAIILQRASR

Neisseria gonorrhoeae [6] = experiment: Inhibition of Neisseria gonorrhoeae FA19 multidrug efflux protein NorM expressed in Escherichia coli AG100AX assessed as increase in Norfloxacin accumulation at 100 uM after 15 mins by fluorimetric assay; procedure, shortened: as §1
[7] = target: T1, Multidrug resistance protein MdtK (Escherichia coli (strain K12)); experiment: Inhibition of Escherichia coli K-12 multidrug efflux protein YdhE expressed in Escherichia coli AG100AX assessed as assessed as increase in ethidium bromide accumulation at 100 uM after 15 mins by fluorimetric assay; procedure, shortened: as §1
[8] = Binding affinity to Neisseria gonorrhoeae FA19 multidrug efflux protein NorM expressed in Escherichia coli AG100AX in presence of 0.02% DDM surfactant by fluorescence polarization assay
[9] = target: T1, Multidrug resistance protein MdtK (Escherichia coli (strain K12)); experiment: Activity of Escherichia coli K-12 multidrug efflux protein YdhE expressed in Escherichia coli AG100AX assessed as reduction in compound accumulation by fluorimetric assay; procedure, shortened: as §1
[10] = target: T2, Multidrug resistance protein MdtK (Escherichia coli (strain K12), UniProt P37340); experiment: Binding affinity to Escherichia coli K-12 multidrug efflux protein YdhE […] in presence of 0.02% DDM surfactant by fluorescence polarization assay
T2 sequence (P37340 whole entry): T1 sequence (whole entry)

Neisseria gonorrhoeae [11] = experiment: Activity of Neisseria gonorrhoeae FA19 multidrug efflux protein NorM expressed in Escherichia coli AG100AX assessed as reduction in compound accumulation by fluorimetric assay; procedure, shortened: as §1
Neisseria gonorrhoeae [12] = experiment: Activity of Neisseria gonorrhoeae FA19 multidrug efflux protein NorM expressed in Escherichia coli AG100AX assessed as reduction in compound accumulation in presence of 100 mM NaCl by fluorimetric assay
Procedure, shortened: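 Arabinose-induced (0.01%) AG100AX cells at OD600 1.0 were held in 0.1 M Tris-HCl pH 7.0 with ethidium bromide (20 μg/ml final), then 100 mM NaCl, or KCl for comparison, was added. At each time point a 1-ml sample was centrifuged at 4°C and washed, and fluorescence read at ex 500/em 580 nm.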

Compound | MIC (Escherichia coli [1]) | MIC (Escherichia coli [2]) | MIC (Escherichia coli [3]) | further results
COc1ccc2cc3[n+](cc2c1OC)CCc1cc2c(cc1-3)OCO2.[Cl-] [BERBERINE CHLORIDE] | 250 µg/mL | 250 µg/mL | 31.2 µg/mL | –
N#CC(C#N)=NNc1cccc(Cl)c1 [CARBONYL CYANIDE M-CHLOROPHENYLHYDRAZONE] | 6.25 µg/mL (≈ 30.5 µM) | 6.25 µg/mL (≈ 30.5 µM) | 6.25 µg/mL (≈ 30.5 µM) | inhibition (Neisseria gonorrhoeae [4]): Active; inhibition [5]: Active; inhibition (Neisseria gonorrhoeae [6]): Active; inhibition [7]: Active
O=C(N[C@H](CO)[C@H](O)c1ccc([N+](=O)[O-])cc1)C(Cl)Cl [CHLORAMPHENICOL] | 0.625 µg/mL (≈ 1.93 µM) | 0.625 µg/mL (≈ 1.93 µM) | 0.625 µg/mL (≈ 1.93 µM) | –
O=C(O)c1cn(C2CC2)c2cc(N3CCNCC3)c(F)cc2c1=O [CIPROFLOXACIN] | – | – | – | Kd [8]: 121 µM; Activity [9]: Active; Kd [10]: 90.9 µM; Activity (Neisseria gonorrhoeae [11]): Active
COc1cccc2c1C(=O)c1c(O)c3c(c(O)c1C2=O)C[C@@](O)(C(=O)CO)C[C@@H]3O[C@H]1C[C@H](N)[C@H](O)[C@H](C)O1 [DOXORUBICIN] | 6.25 µg/mL (≈ 11.5 µM) | 6.25 µg/mL (≈ 11.5 µM) | 1.56 µg/mL (≈ 2.87 µM) | –
CCn1cc(C(=O)O)c(=O)c2cc(F)c(N3CCNCC3)nc21 [ENOXACIN] | 0.063 µg/mL (≈ 0.197 µM) | 0.063 µg/mL (≈ 0.197 µM) | 0.031 µg/mL (≈ 0.0968 µM) | –
CN(C)c1ccc(C(=C2C=CC(=[N+](C)C)C=C2)c2ccc(N(C)C)cc2)cc1.[Cl-] [GENTIAN VIOLET] | 2.5 µg/mL | 2.5 µg/mL | 0.625 µg/mL | –
CC[n+]1c(-c2ccccc2)c2cc(N)ccc2c2ccc(N)cc21.[Br-] [HOMIDIUM BROMIDE] | 15.6 µg/mL | 15.6 µg/mL | 7.81 µg/mL | Kd [8]: 12.3 µM; Activity [9]: Active; Activity (Neisseria gonorrhoeae [12]): Active; Kd [10]: 9.8 µM; Activity (Neisseria gonorrhoeae [11]): Active
CCn1cc(C(=O)O)c(=O)c2cc(F)c(N3CCNC(C)C3)c(F)c21 (stereo not drawn) [LOMEFLOXACIN] | 0.032 µg/mL (≈ 0.0911 µM) | 0.016 µg/mL (≈ 0.0455 µM) | 0.016 µg/mL (≈ 0.0455 µM) | –
CN(C)c1ccc(O)c2c1C[C@H]1C[C@H]3[C@H](N(C)C)C(O)=C(C(N)=O)C(=O)[C@@]3(O)C(O)=C1C2=O [MINOCYCLINE] | 0.625 µg/mL (≈ 1.37 µM) | 0.625 µg/mL (≈ 1.37 µM) | 0.625 µg/mL (≈ 1.37 µM) | –
CCn1cc(C(=O)O)c(=O)c2ccc(C)nc21 [NALIDIXIC ACID] | 0.625 µg/mL (≈ 2.69 µM) | 0.625 µg/mL (≈ 2.69 µM) | 0.625 µg/mL (≈ 2.69 µM) | –
CCn1cc(C(=O)O)c(=O)c2cc(F)c(N3CCNCC3)cc21 [NORFLOXACIN] | 0.032 µg/mL (≈ 0.1 µM) | 0.016 µg/mL (≈ 0.0501 µM) | 0.008 µg/mL (≈ 0.0251 µM) | Kd [8]: 126 µM; Activity (Neisseria gonorrhoeae [12]): Active; Kd [10]: 98.4 µM
CO[C@@H]1[C@@H](OC(N)=O)[C@@H](O)[C@H](Oc2ccc3c(O)c(NC(=O)c4ccc(O)c(CC=C(C)C)c4)c(=O)oc3c2C)OC1(C)C [NOVOBIOCIN] | 3.12 µg/mL (≈ 5.1 µM) | 3.12 µg/mL (≈ 5.1 µM) | 1.56 µg/mL (≈ 2.55 µM) | –
C[n+]1ccc(-c2cc[n+](C)cc2)cc1.[Cl-].[Cl-] [PARAQUAT DICHLORIDE] | 156 µg/mL | 156 µg/mL | 156 µg/mL | –
Nc1ccc2cc3ccc(N)cc3nc2c1 [PROFLAVINE] | 12.5 µg/mL (≈ 59.7 µM) | 12.5 µg/mL (≈ 59.7 µM) | 6.25 µg/mL (≈ 29.9 µM) | –
CN[C@@H]1[C@H](O[C@H]2[C@H](O[C@H]3[C@H](O)[C@@H](O)[C@H](N=C(N)N)[C@@H](O)[C@@H]3N=C(N)N)O[C@@H](C)[C@]2(O)C=O)O[C@@H](CO)[C@H](O)[C@H]1O [STREPTOMYCIN] | > 50000 µg/mL | > 50000 µg/mL | > 50000 µg/mL | –
CN(C)[C@@H]1C(O)=C(C(N)=O)C(=O)[C@@]2(O)C(O)=C3C(=O)c4c(O)cccc4[C@@](C)(O)[C@H]3C[C@@H]12 [TETRACYCLINE] | 1.25 µg/mL (≈ 2.81 µM) | 1.25 µg/mL (≈ 2.81 µM) | 1.25 µg/mL (≈ 2.81 µM) | –
[Cl-].c1ccc([P+](c2ccccc2)(c2ccccc2)c2ccccc2)cc1 [TETRAPHENYLPHOSPHONIUM CHLORIDE] | 25 µg/mL | 25 µg/mL | 12.5 µg/mL | –
CN[C@H](CC(C)C)C(=O)N[C@H]1C(=O)N[C@@H](CC(N)=O)C(=O)N[C@H]2C(=O)N[C@H]3C(=O)N[C@H](C(=O)N[C@H](C(=O)O)c4cc(O)cc(O)c4-c4cc3ccc4O)[C@H](O)c3ccc(c(Cl)c3)Oc3cc2cc(c3O[C@@H]2O[C@H](CO)[C@@H](O)[C@H](O)[C@H]2O[C@H]2C[C@](C)(N)[C@H](O)[C@H](C)O2)Oc2ccc(cc2Cl)[C@H]1O [VANCOMYCIN] | 250 µg/mL (≈ 173 µM) | 250 µg/mL (≈ 173 µM) | 250 µg/mL (≈ 173 µM) | –
GENTAMICIN | 2.5 µg/mL | 2.5 µg/mL | 2.5 µg/mL | –
